AHR act: activates the human aryl hydrocarbon receptor; AHR-responsive luciferase reporter cells, luminescence; P35869; activation, % at 5 µM; actives 2.5% (n = 320,000); in the data active = activation above about 47%
Target sequence (P35869 whole entry, looked up): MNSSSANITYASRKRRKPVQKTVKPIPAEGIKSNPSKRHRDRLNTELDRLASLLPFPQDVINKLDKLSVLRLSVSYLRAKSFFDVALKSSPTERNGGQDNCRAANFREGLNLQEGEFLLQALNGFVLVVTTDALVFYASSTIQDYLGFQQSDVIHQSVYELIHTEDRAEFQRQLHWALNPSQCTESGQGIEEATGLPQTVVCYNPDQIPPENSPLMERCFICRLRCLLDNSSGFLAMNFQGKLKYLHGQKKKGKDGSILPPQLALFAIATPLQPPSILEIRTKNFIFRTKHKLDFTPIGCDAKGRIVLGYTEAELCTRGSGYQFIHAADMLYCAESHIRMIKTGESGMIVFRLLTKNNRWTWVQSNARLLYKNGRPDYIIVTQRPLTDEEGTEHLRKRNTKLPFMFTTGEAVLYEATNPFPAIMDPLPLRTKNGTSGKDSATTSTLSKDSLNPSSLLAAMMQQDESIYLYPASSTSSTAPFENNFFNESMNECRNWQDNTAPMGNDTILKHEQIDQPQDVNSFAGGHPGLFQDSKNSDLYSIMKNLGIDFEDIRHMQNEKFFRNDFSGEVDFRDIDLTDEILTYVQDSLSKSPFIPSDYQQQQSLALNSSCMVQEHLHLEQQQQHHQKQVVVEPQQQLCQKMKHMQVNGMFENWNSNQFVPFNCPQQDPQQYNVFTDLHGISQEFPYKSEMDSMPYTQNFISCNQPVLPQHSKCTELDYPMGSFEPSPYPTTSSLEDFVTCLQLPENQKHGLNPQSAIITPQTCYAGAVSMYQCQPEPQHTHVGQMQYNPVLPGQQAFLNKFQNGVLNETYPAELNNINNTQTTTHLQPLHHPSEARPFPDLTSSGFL
STAT3 activator: activators of IL-6 induced STAT3 signaling. actives 0.91% (n = 190,000). activation (% of control), % at 5.6 µM. U3A cells, IL-6 STAT3-luciferase reporter, luminescence; 100% = signal with IL-6 EC80 alone;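 active = activation above the screen-wide mean of compound activation plus 3 SD, cut at about 130% in these data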
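System – human U3A cells carrying STAT3-luciferase construct · Probe or stimulus – Interleukin-6, 33 ng/mL · Schedule – compound 1 h, then IL-6 6 h at 37 °C · Signal – luminescence from STAT3-driven luciferase reporter · Evaluation – percent of IL-6-only median luminescence · Benchmarks – IL-6-only high control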
FXIa inh: blocks human coagulation factor XIa protease activity | P03951 | purified FXIa, Boc-Glu-Ala-Arg-AMC fluorogenic substrate | inhibition, % at 5 µM | actives 0.14% (n = 220,000);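 active = inhibition of at least 40%; inactive = inhibition below 40%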;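 note: fluorescence of freed AMC excited at 355 nm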
KLK5 inh: inhibitors of human kallikrein 5. Q9Y337. recombinant hK5, fluorogenic AMC substrate cleavage. inhibition, % at 5 µM. actives 0.59% (n = 210,000). AID 873;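 active = inhibition of 40% or more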
FXIIa inh: factor XIIa (human) inhibition. purified FXIIa, Boc-QGR-AMC fluorogenic substrate, 2 h. inhibition, % at 5 µM. actives 0.3% (n = 220,000). AID 800; in the data active = inhibition above about 40%
Thrombin inh: thrombin (human) inhibition; AID 1046; alpha-thrombin, Boc-VPR-AMC fluorogenic substrate cleavage; actives 0.26% (n = 220,000); P00734; inhibition, % at 5 µM;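 active = inhibition at or above 40%; inactive = inhibition below 40%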
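Assay system: human alpha-thrombin enzyme. Reagent: Boc-VPR-AMC substrate, 15 µM final. Compound dosing: one concentration per compound, 5 µM, with 0.2% DMSO. Incubation: room-temperature reaction. Technique: AMC fluorescence, 355/460 nm. Measure: % inhibition relative to enzyme controls and enzyme-free blanks.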
Hits are given with their value; 0 = inactive; - = no result shown. Sampled rows, rich in hits. Any-hit rate of the full collection: about 3.5%.

SMILES	AHR act	STAT3 activator	FXIa inh	KLK5 inh	FXIIa inh	Thrombin inh
Cc1onc(-c2ccccc2)c1C(O)c1ccc(F)cc1 (stereo unspecified)	0	-	-	-	-	-
N#CC(C#N)=C1C=CC=CN1/C(=C\c1ccco1)C(=O)c1ccccc1	0	0	0	0	0	0
Cc1c(NC(=S)/C=C2\N(C)c3ccccc3C2(C)C)c(=O)n(-c2ccccc2)n1C	0	0	0	67	0	0
COc1ccc(C2C(C(C)=O)=C(O)C(=O)N2c2nc3ccccc3s2)cc1OC (stereo unspecified)	0	0	0	0	0	0
NC(=O)c1oc2ccccc2c1NC(=O)c1ccco1	47.2	0	0	0	0	0
c1cncc(N=c2scc(-c3cccc4ccccc34)n2CCCn2ccnc2)c1	55.7	0	0	0	0	0
CC1CN(C(=O)c2ccc(N3CCCCC3)c([N+](=O)[O-])c2)CC(C)O1 (stereo unspecified)	0	0	0	0	0	0
C=CCn1c(SCCC)nc2sc3c(c2c1=O)CCc1ccccc1-3	0	0	0	0	0	0
COc1ccc(C)cc1S(=O)(=O)NCCN1CCOCC1	0	-	-	-	-	-
C=CCSc1nnc(-c2cc3c(-c4ccccc4)nn(C)c3s2)n1C	0	0	0	52.2	0	0
COc1ccc(C2=CSC3=C(C(=O)c4cccc(S(=O)(=O)N(C)C)c4)CCN23)cc1	0	0	0	0	0	0
O=C(NNc1nc2cc3c(cc2s1)OCO3)c1ccc(F)cc1	59.9	0	0	0	0	0
CC1=NN(c2ccccc2)C(=O)C1N=Nc1ccccc1 (stereo unspecified)	0	133.4	0	0	0	0
CC(=O)Nc1nc2cc3c(cc2s1)OCO3	54.3	0	0	0	0	0
CC1=NN(c2ccccc2)C(=O)C1N=Nc1cccc(O)c1 (stereo unspecified)	0	-	-	-	-	-
CC1(c2ccc(C#N)cc2)NC(=O)N(CC(=O)Nc2cc(S(=O)(=O)N3CCOCC3)ccc2Cl)C1=O (stereo unspecified)	0	0	0	0	0	0
COc1cccc(-c2nnc(Nc3nc4c(F)cccc4s3)o2)c1	64	0	0	0	0	0
O=C1CC(c2cccs2)c2cc3c(cc2N1)OCO3 (stereo unspecified)	0	0	0	46.3	0	0
Cc1ccc2c(c1)C(=O)N1[C@H]3c4ccccc4OC[C@@H]3[C@H](c3ccccc3)[C@]1(C)C(=O)N2	0	-	-	-	-	-
Cc1[nH]c(C)c(S(=O)(=O)Nc2cccc(Cl)c2C)c1C(=O)N1CCCCC1	0	-	-	-	-	-
c1ccc(-c2ccc(-c3nc(-c4cccnc4)no3)cc2)cc1	0	0	0	0	0	0
CCN(CC(=O)Nc1c(F)cccc1F)C(=O)c1ccc(OCc2c(C)noc2C)cc1	0	-	-	-	-	-
Cn1nccc1C(=O)N1CCc2c([nH]c3ccccc23)C1c1ccc(F)cc1 (stereo unspecified)	0	0	0	0	0	0
COCC(=O)n1nc(-c2ccccc2)nc1NCc1ccc(F)cc1	0	0	0	0	0	90.4
O=C(N/N=C/c1ccc(Br)o1)c1cccnc1	0	0	0	0	0	0
SMILES	AHR act	STAT3 activator	FXIa inh	KLK5 inh	FXIIa inh	Thrombin inh
Cc1ccc(Sc2cc(Cl)nc(N)n2)cc1	0	0	0	77.1	0	0
CCS(=O)(=O)Nc1cc(-c2nc3cccnc3s2)ccc1C	70	162	0	0	0	0
Cn1cnnc1SCC(=O)c1c[nH]c2ccccc12	67	0	0	0	0	0
CCOC(=O)c1oc2ccccc2c1NC(=O)c1ccccc1OC	0	0	0	59.5	0	0
Nc1ccc(S(=O)C(F)(F)F)cc1 (stereo unspecified)	0	0	0	0	0	0
COC(=O)c1cccc(NC(=O)NC(=O)c2ccc(Cl)cc2)c1	0	-	0	70	0	0
Oc1[nH]c2c(Cl)cc(Cl)cc2c1N=NC(=S)NCC1CCCO1 (stereo unspecified)	51.0	0	0	0	0	0
COc1ccc(-c2noc(-c3ccc(Br)o3)n2)cc1OC	0	0	0	0	0	0
Cc1ccccc1-n1c(SCC(=O)NCC2CCCO2)nc2c([nH]c3ccccc32)c1=O (stereo unspecified)	0	-	-	-	-	-
CCN(CC)CCNC1=NCCn2c1cc1cc(OC)ccc12	57.9	0	0	0	0	0
Cc1ccc(C)c(C(=O)Nc2c(C(N)=O)oc3ccccc23)c1	0	0	0	0	0	0
COc1ccc(C(CNC(=O)c2cncc(Br)c2)N(C)C)cc1 (stereo unspecified)	0	0	0	0	0	0
Cc1onc(-c2ccccc2)c1C(=O)NNC(=O)c1ccccc1O	78.4	-	-	-	-	-
C#CCNC(=O)C1=C[C@@H](c2ccc(C(F)(F)F)cc2)[C@H](CCCO)[C@@H](OCC)O1	0	-	0	0	0	0
O=C(CC(c1ccc(F)cc1)c1ccco1)N1CCOCC1 (stereo unspecified)	0	0	0	58.7	0	42.8
CN(/N=C/c1ccc2c(c1)OCO2)c1nc(N2CCOCC2)nc(N2CCOCC2)n1	0	0	0	0	100	0
O=C(c1ccc(CS(=O)c2ccccc2Cl)o1)N1CCN(c2ccccn2)CC1 (stereo unspecified)	59.1	-	-	-	-	-
CSc1cccc(NC(=S)N2CCC(N(C)C3CCCC3)CC2)c1	0	0	0	0	0	0
COc1ccc(C2C(C(C)=O)=C(O)C(=O)N2c2nccs2)cc1OC (stereo unspecified)	0	0	0	56.6	50.4	0
CC(C)C(=O)Nc1nc2cc3c(cc2s1)OCCO3	0	-	0	0	0	0
CN1CCN(c2ccc(CNS(=O)(=O)Cc3ccc(Cl)cc3)cc2)CC1	0	-	0	0	61.0	0
COc1ccccc1S(=O)(=O)Cc1ccc(C(=O)N2CCN(c3ccccn3)CC2)o1	65.6	0	0	0	0	0
O=C(O)c1cc2ccccc2n1-c1ccccc1	0	0	0	0	0	0
Cc1ccc(S(=O)(=O)NCc2ccc(C(=O)N3CCN(c4ccc([N+](=O)[O-])cc4)CC3)cc2)cc1	0	-	-	-	-	-
CC(C)c1ccc(NC(=O)c2csnn2)cc1	0	0	0	0	0	0
SMILES	AHR act	STAT3 activator	FXIa inh	KLK5 inh	FXIIa inh	Thrombin inh
N#Cc1c(NC(=O)c2ccc([N+](=O)[O-])o2)sc2c1CCC2	0	-	-	-	-	-
Cc1nnc(SCc2nnc(-c3ccccc3Br)o2)n1-c1ccccc1	0	0	0	0	0	40.9
CCOc1cc2c3c(c1)C1(C(=O)N3C(C)(C)C=C2C)C(C#N)=C(N)Oc2cc(O)ccc21 (stereo unspecified)	0	0	0	0	0	0
CC(=O)Nc1cccc(C(=O)OCc2ccccc2)c1	0	0	0	82.0	0	0
COc1cccc(N2CC(O)=C(c3nc4ccccc4s3)C2=N)c1	57	0	0	0	0	0
O=C(NCCCn1ccnc1)Nc1cccc(Cl)c1	60	0	0	0	0	0
CCn1nc(C)c(/C=N/NC(=O)c2c[nH]c3ccccc23)c1C	98.8	0	0	0	0	0
Nc1nc2nc[nH]c2c(=O)[nH]1	0	-	-	-	-	-
CC(C)C(NC(=O)c1ccccc1NC(=O)C(C)(C)C)C(=O)N1CCOCC1 (stereo unspecified)	0	-	-	-	-	-
CC(=O)n1nc(-c2ccc(Cl)cc2)nc1NCc1ccco1	0	0	0	0	0	47
